Laboratory results as given in article PMC5604209 (Journal of Cancer, 2017).

Key:
c-Kit = c-Kit (Homo sapiens, UniProt P10721); test: HTRF kinase enzyme assay; assay type: biochemical
In short: (§1)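 Recombinant kinases were assayed by HTRF KinEASE-TK in 50 mM HEPES pH 7.0, 0.1 mM Na3VO4, 0.01% BSA, 5 mM MgCl2, 1 mM DTT. Compound was made as an 11-point 3-fold series from a 1 mM DMSO stock and mixed with kinase for 5 min. […] Anti-TK cryptate plus streptavidin-XL665 was added for 1 h at 23 °C before TR-FRET read-out. IC50 is the mean of three independent duplicate runs.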

[1] = Pharmacokinetic studies in rats; assay type: in vivo; settings: female, SD, rat, serum, po, 5 mg/kg
In short: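 Female SD rats (5–6 weeks) received a single 5 mg/kg oral dose. Blood was sampled serially from 2 min to 24 h, and serum was separated by centrifugation and stored at −80 °C. Serum levels were measured by LC-MS/MS, and T1/2, Tmax, Cmax and AUC0-INF were derived.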

[2] = PK/PD in K562 xenograft model: compound concentration in tumor; assay type: in vivo, nude mice; settings: nude, mouse, tumor tissue, po, 15 mg/kg
In short: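 In nude mice bearing K562 xenografts, tumor tissue was collected 2 h after one oral dose (5 or 15 mg/kg) of test compound. Compound concentration in tumor samples was quantified by LC-MS/MS.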

PC-3 = test: Cell proliferation assay; assay type: cell-based; settings: Homo sapiens, PC-3, 72 h, read-out: Cell growth inhibition IC50
In short: (§2)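 Cells were grown in DMEM or RPMI-1640 with 10% FBS and penicillin/streptomycin at 37 °C, 5% CO2. PBMC were isolated on Ficoll-Paque, and Ba/F3 Bcr-Abl lines were stably transfected. Cells were seeded at low density. DMSO stocks were 3-fold diluted from 10 mM to 0.3 nM, then into serum-free medium before addition. After 72 h, CellTiter-Glo (adherent; RT 10 min) or CellTiter-Blue (suspension; 4 h) was read. IC50 is the mean of three independent duplicate experiments.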

Abl enzyme [3] = biological target: T1, Abl enzyme (Homo sapiens, UniProt P00519); test: Time-dependent inhibition and reversibility; assay type: biochemical
[4] = test system: liver CYP450 enzymes (all tested enzymes); test: Liver CYP450 enzyme inhibition; assay type: in vitro ADME
[5] = biological target: phosphorylation of Bcr-Abl (Homo sapiens, UniProt P00519+P11274); test: Western blot, K562 and KU812 cells; assay type: cell-based; settings: for phosphorylation of Bcr-Abl kinase: 1 hour
In short: (§3)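 K562 or KU812 cells (1×10⁶ per well) were plated overnight at 37 °C, 5% CO2. They were treated 1 h with a concentration series, or with 100 nM for 0–24 h; 0.1% DMSO served as control. BCA-normalized lysates were run on 10% SDS-PAGE and transferred to PVDF. Blots were blocked in TBS-0.1% Tween-20 with 5% BSA, then probed with phospho-specific primaries (2 h RT or 4 °C overnight) and HRP anti-rabbit (1 h RT). Detection was by ECL.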

Abl (WT) = Abl (WT) (Homo sapiens, UniProt P00519); test: HTRF kinase enzyme assay; assay type: biochemical
In short: as §1

Abl enzyme [6] = biological target: T1, Abl enzyme; test: Kinetic mechanism of inhibition versus ATP; assay type: biochemical
[7] = test system: phosphorylated ERK1/2 and STAT5; test: Western blot, K562 and KU812 cells; assay type: cell-based, human
In short: as §3

HL-60 = test: Cell proliferation assay; assay type: cell-based; settings: Homo sapiens, HL-60, 72 h, read-out: Cell growth inhibition IC50
In short: as §2

KU812 xenograft = test: KU812 tumor xenograft in nude mice; assay type: in vivo; settings: 30 mg/kg QD; for treated mice with complete tumor regression: p < 0.01
K562 cells [8] = test: Cell cycle by propidium; assay type: cell-based, human; settings: 1 nM, 24 hours
In short: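 After 24 h exposure of K562 cells to test compound or DMSO, cells were washed in cold PBS and fixed overnight in ice-cold 70% ethanol. They were stained 1 h at 37 °C in PBS with 0.25 mg/mL RNase and 0.025 mg/mL propidium iodide. Cells were read on a Guava flow cytometer, and G1, S and G2/M fractions were quantified.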

SMMC-7721 = test: Cell proliferation assay; assay type: cell-based; settings: Homo sapiens, SMMC-7721, 72 h, read-out: Cell growth inhibition IC50
In short: as §2

VEGFR2 = VEGFR2 (Homo sapiens, UniProt P35968); test: HTRF kinase enzyme assay; assay type: biochemical
In short: as §1

Human PBMC = test: Cell proliferation assay; assay type: cell-based; settings: read-out: Cell growth inhibition IC50, human lymphocyte, 72 hours
In short: as §2

[9] = test system: phosphorylation of Bcr-Abl and ERK1/2; test: PK/PD in K562 xenograft model: Western blot of tumor samples; assay type: in vivo, nude mice; settings: single oral dose 15 mg/kg, 2 hours
In short: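 K562 xenografts in nude mice were given a single oral dose of test compound (5 or 15 mg/kg). Tumors were harvested 2 h later, and lysates were probed by Western blot with antibodies to phospho-Bcr-Abl and phospho-ERK1/2.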

Kasumi-1 = test: Cell proliferation assay; assay type: cell-based; settings: Homo sapiens, Kasumi 1, 72 h, read-out: Cell growth inhibition IC50
In short: as §2

PDGFRβ = PDGFRβ (Homo sapiens, UniProt P09619); test: HTRF kinase enzyme assay; assay type: biochemical
In short: as §1

K562 xenograft = test: K562 tumor xenograft in nude mice; assay type: in vivo; settings: for tumor growth inhibition: p < 0.05
In short: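 Female athymic nude mice (5–6 weeks) were implanted subcutaneously in the right flank with K562 cells in 100 µL serum-free medium. Once tumors reached about 150–300 mm³, mice were randomized (10 per group) to vehicle or test compound at 5, 15 or 45 mg/kg by daily oral gavage. Caliper volume (w²×l)/2 and body weight were recorded every 2–3 days. TGI was taken versus vehicle, with t-test.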

MKN-45 = test: Cell proliferation assay; assay type: cell-based; settings: Homo sapiens, MKN-45, 72 h, read-out: Cell growth inhibition IC50
In short: as §2

Ba/F3-Bcr-abl^T315I = test: Cell proliferation assay; assay type: cell-based, murine; settings: Mus musculus, 72 h, read-out: Cell growth inhibition IC50
In short: as §2

Ba/F3-Bcr-abl^WT = test: Cell proliferation assay; assay type: cell-based, murine; settings: Mus musculus, 72 h, read-out: Cell growth inhibition IC50
In short: as §2

Abl (T315I) = Abl (T315I) (Homo sapiens, UniProt P00519, T315I); test: HTRF kinase enzyme assay; assay type: biochemical
EGFR = EGFR (Homo sapiens, UniProt P00533); test: Kinase enzyme assay; assay type: biochemical
phosphorylation of Crkl = test: Western blot, K562 and KU812 cells; assay type: cell-based, human; settings: 100 nM, 1 hour
In short: as §3

K562 cells [10] = test: Apoptosis by Annexin V / 7-AAD flow cytometry; assay type: cell-based, human; settings: 10 μM, 24 hours
In short: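 K562 cells treated 24 h at 37 °C with test compound (0.1, 1.0 or 10 μM) or 0.1% DMSO. Cells were washed twice in PBS and resuspended in binding buffer with PE-Annexin V and 7-AAD for 15 min at RT in the dark. They were then diluted in binding buffer and read on a Guava flow cytometer. Early and late apoptotic fractions were scored.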

MV-4-11 = test: Cell proliferation assay; assay type: cell-based; settings: read-out: Cell growth inhibition IC50; MV-4-11, acute myeloid leukemia, 72 hours
In short: as §2

Sequence of EGFR (P00533 25-1210): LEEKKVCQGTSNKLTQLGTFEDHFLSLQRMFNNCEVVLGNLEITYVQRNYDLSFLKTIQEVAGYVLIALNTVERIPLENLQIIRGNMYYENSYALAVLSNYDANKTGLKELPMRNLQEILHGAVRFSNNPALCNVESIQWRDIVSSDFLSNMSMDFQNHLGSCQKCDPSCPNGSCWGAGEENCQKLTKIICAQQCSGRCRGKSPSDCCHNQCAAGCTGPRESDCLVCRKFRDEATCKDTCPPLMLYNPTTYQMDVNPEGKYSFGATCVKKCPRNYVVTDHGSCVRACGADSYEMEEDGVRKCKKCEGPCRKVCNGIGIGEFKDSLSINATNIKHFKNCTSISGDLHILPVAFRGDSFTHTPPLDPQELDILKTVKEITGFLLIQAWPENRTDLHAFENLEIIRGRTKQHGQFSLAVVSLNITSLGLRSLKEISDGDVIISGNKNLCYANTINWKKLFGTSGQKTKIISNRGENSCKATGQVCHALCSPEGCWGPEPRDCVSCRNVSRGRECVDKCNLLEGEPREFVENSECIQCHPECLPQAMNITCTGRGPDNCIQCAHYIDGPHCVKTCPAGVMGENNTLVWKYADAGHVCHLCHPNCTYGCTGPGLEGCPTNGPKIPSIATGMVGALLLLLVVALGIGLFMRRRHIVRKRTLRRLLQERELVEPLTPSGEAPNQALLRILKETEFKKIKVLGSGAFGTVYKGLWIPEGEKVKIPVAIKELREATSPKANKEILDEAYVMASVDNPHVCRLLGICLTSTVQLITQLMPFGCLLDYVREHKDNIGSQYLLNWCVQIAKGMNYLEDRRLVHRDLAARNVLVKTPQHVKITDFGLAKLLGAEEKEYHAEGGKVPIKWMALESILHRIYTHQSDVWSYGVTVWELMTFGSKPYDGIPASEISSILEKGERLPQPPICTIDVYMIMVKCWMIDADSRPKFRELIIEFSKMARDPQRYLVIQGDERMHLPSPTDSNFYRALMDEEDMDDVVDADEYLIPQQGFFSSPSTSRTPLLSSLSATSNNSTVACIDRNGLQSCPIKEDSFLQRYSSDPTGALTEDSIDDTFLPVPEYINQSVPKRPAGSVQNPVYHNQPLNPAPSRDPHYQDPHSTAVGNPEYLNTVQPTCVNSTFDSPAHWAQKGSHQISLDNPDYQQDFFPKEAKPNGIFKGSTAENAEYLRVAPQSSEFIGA
Sequence of PDGFRβ (P09619 33-1106): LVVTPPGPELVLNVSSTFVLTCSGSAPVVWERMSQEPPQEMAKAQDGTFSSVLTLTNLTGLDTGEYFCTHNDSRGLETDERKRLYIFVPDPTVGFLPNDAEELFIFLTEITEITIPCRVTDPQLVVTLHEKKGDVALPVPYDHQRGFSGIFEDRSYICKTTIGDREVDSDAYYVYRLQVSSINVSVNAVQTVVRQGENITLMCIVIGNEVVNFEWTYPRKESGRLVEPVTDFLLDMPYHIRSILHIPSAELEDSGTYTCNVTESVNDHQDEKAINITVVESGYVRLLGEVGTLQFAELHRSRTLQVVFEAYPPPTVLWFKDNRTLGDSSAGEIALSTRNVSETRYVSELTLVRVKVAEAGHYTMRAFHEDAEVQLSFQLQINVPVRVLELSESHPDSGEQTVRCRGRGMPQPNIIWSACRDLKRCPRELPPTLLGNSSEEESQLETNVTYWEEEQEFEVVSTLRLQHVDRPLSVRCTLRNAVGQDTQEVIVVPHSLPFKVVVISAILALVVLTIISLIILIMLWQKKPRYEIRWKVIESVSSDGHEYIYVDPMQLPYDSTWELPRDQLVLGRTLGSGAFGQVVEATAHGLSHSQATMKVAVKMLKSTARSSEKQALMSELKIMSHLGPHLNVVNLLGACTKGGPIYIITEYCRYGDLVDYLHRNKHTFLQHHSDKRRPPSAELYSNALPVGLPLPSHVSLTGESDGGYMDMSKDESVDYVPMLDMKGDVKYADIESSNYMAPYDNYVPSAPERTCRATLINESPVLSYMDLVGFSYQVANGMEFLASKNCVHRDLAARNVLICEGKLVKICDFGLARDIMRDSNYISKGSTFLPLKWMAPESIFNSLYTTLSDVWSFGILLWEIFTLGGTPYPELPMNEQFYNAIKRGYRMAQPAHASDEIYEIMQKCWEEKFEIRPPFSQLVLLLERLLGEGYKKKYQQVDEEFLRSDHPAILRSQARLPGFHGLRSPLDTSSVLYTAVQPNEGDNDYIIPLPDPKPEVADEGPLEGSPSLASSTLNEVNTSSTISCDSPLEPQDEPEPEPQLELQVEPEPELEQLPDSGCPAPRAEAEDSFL
Sequence of VEGFR2 (P35968 20-1356): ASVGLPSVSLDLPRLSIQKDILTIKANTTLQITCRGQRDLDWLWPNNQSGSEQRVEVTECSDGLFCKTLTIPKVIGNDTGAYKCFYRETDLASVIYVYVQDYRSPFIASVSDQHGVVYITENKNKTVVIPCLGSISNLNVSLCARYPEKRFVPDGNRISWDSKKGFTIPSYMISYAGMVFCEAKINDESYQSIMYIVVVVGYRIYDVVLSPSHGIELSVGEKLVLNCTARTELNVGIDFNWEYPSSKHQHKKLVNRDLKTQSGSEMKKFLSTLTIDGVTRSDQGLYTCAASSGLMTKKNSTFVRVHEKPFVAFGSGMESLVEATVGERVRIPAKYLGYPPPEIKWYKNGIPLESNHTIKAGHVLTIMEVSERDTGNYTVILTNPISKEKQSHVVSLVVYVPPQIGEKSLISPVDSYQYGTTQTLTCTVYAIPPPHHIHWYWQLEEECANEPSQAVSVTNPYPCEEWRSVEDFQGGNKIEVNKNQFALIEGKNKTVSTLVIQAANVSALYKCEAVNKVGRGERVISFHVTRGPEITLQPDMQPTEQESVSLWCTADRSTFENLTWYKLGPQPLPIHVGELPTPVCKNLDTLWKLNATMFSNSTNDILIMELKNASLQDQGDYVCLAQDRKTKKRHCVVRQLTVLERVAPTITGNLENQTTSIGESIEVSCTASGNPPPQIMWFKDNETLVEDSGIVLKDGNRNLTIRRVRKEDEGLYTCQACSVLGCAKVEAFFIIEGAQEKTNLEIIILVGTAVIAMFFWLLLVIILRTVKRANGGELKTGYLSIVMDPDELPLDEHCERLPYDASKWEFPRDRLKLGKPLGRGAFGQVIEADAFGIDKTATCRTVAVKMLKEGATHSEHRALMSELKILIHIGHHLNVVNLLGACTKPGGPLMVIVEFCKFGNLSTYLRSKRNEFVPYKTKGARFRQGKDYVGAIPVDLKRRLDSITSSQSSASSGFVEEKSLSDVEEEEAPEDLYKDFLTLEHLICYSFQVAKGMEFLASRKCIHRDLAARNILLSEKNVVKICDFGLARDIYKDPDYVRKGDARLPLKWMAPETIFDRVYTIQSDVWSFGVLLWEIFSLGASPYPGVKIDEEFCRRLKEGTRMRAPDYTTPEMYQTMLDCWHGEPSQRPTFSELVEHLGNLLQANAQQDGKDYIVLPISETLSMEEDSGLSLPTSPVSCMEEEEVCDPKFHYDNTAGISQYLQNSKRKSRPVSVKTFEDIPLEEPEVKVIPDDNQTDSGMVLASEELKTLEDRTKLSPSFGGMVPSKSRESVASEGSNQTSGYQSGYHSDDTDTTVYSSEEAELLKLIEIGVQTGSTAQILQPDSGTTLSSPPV
Sequence of c-Kit (P10721 26-976): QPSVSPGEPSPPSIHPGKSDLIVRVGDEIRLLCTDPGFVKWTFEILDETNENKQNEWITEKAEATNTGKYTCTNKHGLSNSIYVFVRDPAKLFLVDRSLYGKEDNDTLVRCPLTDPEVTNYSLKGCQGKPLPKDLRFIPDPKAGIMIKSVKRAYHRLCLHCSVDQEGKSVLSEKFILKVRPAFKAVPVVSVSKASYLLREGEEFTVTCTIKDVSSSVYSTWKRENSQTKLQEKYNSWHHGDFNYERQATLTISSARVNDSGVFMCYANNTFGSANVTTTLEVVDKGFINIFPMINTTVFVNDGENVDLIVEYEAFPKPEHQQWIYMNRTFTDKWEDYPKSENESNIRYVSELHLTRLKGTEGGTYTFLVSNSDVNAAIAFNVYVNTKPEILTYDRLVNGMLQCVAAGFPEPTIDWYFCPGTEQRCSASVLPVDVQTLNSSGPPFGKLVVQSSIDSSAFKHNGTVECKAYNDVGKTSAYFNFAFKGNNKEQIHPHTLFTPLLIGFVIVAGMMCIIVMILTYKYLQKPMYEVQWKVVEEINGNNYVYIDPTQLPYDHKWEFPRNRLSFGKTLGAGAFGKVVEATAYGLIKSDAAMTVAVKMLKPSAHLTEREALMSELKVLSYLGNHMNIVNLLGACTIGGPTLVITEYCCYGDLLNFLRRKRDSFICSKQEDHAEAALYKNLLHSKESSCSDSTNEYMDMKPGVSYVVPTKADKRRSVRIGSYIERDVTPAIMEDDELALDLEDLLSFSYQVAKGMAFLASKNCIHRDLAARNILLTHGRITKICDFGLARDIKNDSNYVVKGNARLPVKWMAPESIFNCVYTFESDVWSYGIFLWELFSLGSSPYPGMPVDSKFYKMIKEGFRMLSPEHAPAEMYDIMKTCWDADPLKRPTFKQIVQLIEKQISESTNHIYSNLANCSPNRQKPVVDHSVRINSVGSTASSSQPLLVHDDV

IC50 (c-Kit): 0.0092 µM | AUC(0-inf) [1]: 5.42 µg·h/mL | Cmax [1]: 0.303 µg/mL | Tmax [1]: 6.67 h | half-life [1]: 8.83 h | concentration at 2 h [2]: 0.254 µg/mL | IC50 (PC-3): 1 to 10 µM | koff (Abl enzyme [3]): 5.37e-05 s⁻¹ | IC50 (Abl enzyme [3]; IC50 for Abl kinase, Normal (no preincubation, 0 min)): 0.0121 µM | decrease of IC50 after preincubation (Abl enzyme [3]; from 12.1 nM to 1.3 nM, 120 min): 9 fold | IC50 [4]: > 10 µM | phosphorylation of Bcr-Abl kinase ([5]; 10 nM): significantly suppressed | phosphorylation of Bcr-Abl kinase ([5]; 100 nM): totally blocked | duration of blockage of phosphorylation of Bcr-Abl and Crkl ([5]; time course, 100 nM): at least 24 hours | IC50 (Abl (WT)): 0.0213 ± 0.0011 µM | Ki (Abl enzyme [6]): 0.0073 µM | Ki' (Abl enzyme [6]; enzyme-ATP complex): 0.775 µM | IC50 (HL-60): 1 to 10 µM | IC50 (SMMC-7721): 1 to 10 µM | IC50 (VEGFR2): 0.0489 µM | IC50 (PDGFRβ): 0.106 µM | IC50 (MKN-45): 1 to 10 µM | IC50 (Ba/F3-Bcr-abl^T315I): 0.0185 ± 0.012 µM | IC50 (Ba/F3-Bcr-abl^WT): 0.0016 ± 0.0003 µM | IC50 (Abl (T315I)): 0.065 ± 0.0062 µM | IC50 (EGFR): 0.13 µM | IC50 (MV-4-11): 0.232 ± 0.055 µM
SMILES: Cc1ccc(NC(=O)c2ccc3c(c2)CC[C@@H]3N2CCN(C)CC2)cc1C#Cc1cnc2ccc(Cl)nn12 [CT-721, (S)-N-(3-((6-chloroimidazo[1,2-b]pyridazin-3-yl)ethynyl)-4-methylphenyl)-1-(4-methylpiperazin-1-yl)-2,3-dihydro-1H-indene-5-carboxamide]
levels of phosphorylated ERK1/2 and STAT5 [7]: dose-dependently repressed | tumor growth (KU812 xenograft; after 5 days): notably inhibited with partial regression observed | treated mice with complete tumor regression (KU812 xenograft; after 8 days): 50% | treated mice with complete tumor regression (KU812 xenograft; after 18 days): 80% | body weight of xenograft mice (KU812 xenograft; compared to the vehicle group): no significant body weight loss | cell cycle arrest (K562 cells [8]): pronounced G0/G1 phase arrest | IC50 (Human PBMC): 1 to 10 µM | Bcr-Abl and ERK phosphorylation in tumor [9]: almost complete inhibition | IC50 (Kasumi-1): 0.053 ± 0.006 µM | tumor growth inhibition (K562 xenograft; K562 xenograft, 5 mg/kg PO QD): 51.4% | tumor growth inhibition (K562 xenograft; K562 xenograft, 15 mg/kg PO QD, 12 days): 76% | mice completely cured, tumors disappeared completely (K562 xenograft; K562 xenograft, 45 mg/kg PO QD, 9 days, p < 0.01): 90% | body weight of xenograft mice (K562 xenograft; K562 xenograft, 5, 15 and 45 mg/kg): without causing significant bodyweight loss | phosphorylation of Crkl (phosphorylation of Crkl): significantly inhibited | late-phase apoptosis (K562 cells [10]): late-phase apoptosis was also observed
